Shown is part of a subset that was picked to be rich in hits.
INS-1E ATP HTS: INS-1E beta cell protection from cytokine death | protection from cytokine-induced ATP loss, % at 10 µM | hit rate 0.1% among 20,000 | INS-1E cytokine-induced death, ATP luminescence, 48 h; normalised: neutral wells 0, positive control 100 | AID 488910;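 active = mean replicate protection from cytokine-induced ATP loss at least 50% and at least 75% of replicates each reaching 50%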
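Material: INS-1E rat cells; Quantity: 8000 cells/well; Buffer or medium: phenol-red-free RPMI with 5% fetal bovine serum; Probe or stimulus: cytokine cocktail of IFN-γ, TNF-α and IL-1β; Compound dosing: single test concentration per compound, delivered by pin transfer; Incubation: 48 h co-treatment, 10 min post-lysis read; Signal: CellTiter-Glo luminescence.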
T cruzi HTS: inhibitors of intracellular Trypanosoma cruzi | intracellular Trypanosoma cruzi in host cells, plate reader | activity score (inhibition), % at 5.01 µM | hit rate 4.9% among 22,000 | AID 651903; in the data active = activity score above about 55%;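 also: parasites and compound incubated about four days before reading; 0% = median of neutral control wells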
A1 apoptosis 2: A1 inhibition read as caspase activation; MEF A1-2A-BIM cells, caspase-Glo luminescence, 3 h; percent of clofoctol response, DMSO zero; caspase activation, % (test concentration not listed); 24,000 tested, under 10 active; AID 2465; in the data active = caspase activation above about 5.9%
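system = A1-2A-BIM-expressing MEF cells | quantity = 2500 MEF cells/well | dosing = 50 nL compound per well, pinned | schedule = overnight cell settling, then 3 h compound exposure, 37 °C | signal = luminescence from DEVD-luciferin Caspase-Glo reagent, 1:1 in 50 mM HEPES, 1 h RT | read-out = Caspase-3/7 activation, seen as rise in luminescence signal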
Starred values were filed as active, the others as inactive; ? = inconclusive; . = not tested or not shown.

SMILES	INS-1E ATP HTS	T cruzi HTS	A1 apoptosis 2
COc1ccc(S(=O)(=O)N(C)C[C@H]2Oc3c(NC(=O)Nc4ccc(C(F)(F)F)cc4)cccc3C(=O)N([C@H](C)CO)C[C@@H]2C)cc1	-18	?	-1
COc1cccc(S(=O)(=O)N(C)C[C@@H]2Oc3ncc(C#Cc4ccc(C(F)(F)F)cc4)cc3C(=O)N([C@H](C)CO)C[C@@H]2C)c1	.	89*	.
CC(C)NC(=O)Nc1cccc2c1O[C@@H](CN(C)CC1CCCCC1)[C@@H](C)CN([C@@H](C)CO)C2=O	-11	23	-1
C[C@@H]1CN([C@@H](C)CO)C(=O)c2cccc(NS(=O)(=O)c3cn(C)cn3)c2O[C@@H]1CN(C)Cc1ccc(C(=O)O)cc1	11	-24	.
COc1ccc(S(=O)(=O)N(C)C[C@@H]2Oc3c(NC(=O)Nc4ccc(C(F)(F)F)cc4)cccc3C(=O)N([C@@H](C)CO)C[C@@H]2C)cc1	-59	61*	0
C[C@H](CO)N1C[C@H](C)[C@H](CN(C)Cc2ccc(C(=O)Nc3ccccc3N)cc2)Oc2ccc(NC(=O)Nc3ccc4c(c3)OCO4)cc2CC1=O	48	67*	.
CNC[C@H]1Oc2c(NC(=O)Nc3ccc(C(F)(F)F)cc3)cccc2C(=O)N([C@H](C)CO)C[C@H]1C	-1	-31	0
COC(=O)CCCCCCC(=O)N/N=C/c1ccc(-c2cccc(Cl)c2)o1	5	27	-3
Cc1noc(C)c1S(=O)(=O)N(C)C[C@@H]1OCCCC[C@@H](C)Oc2ccc(NS(=O)(=O)c3ccc(F)cc3)cc2C(=O)N([C@H](C)CO)C[C@H]1C	.	.	2
C[C@H]1CN([C@@H](C)CO)C(=O)Cc2cc(NS(=O)(=O)c3ccc(F)cc3)ccc2O[C@H]1CN(C)Cc1ccc(-c2ccccc2)cc1	-28	30	1
CC(C)NC(=O)N(C)C[C@@H]1OCCCC[C@@H](C)Oc2ccc(NC(=O)Nc3cccc4ccccc34)cc2C(=O)N([C@@H](C)CO)C[C@H]1C	.	.	1
COc1ccc(S(=O)(=O)N(C)C[C@@H]2Oc3c(NC(=O)c4nc5ccccc5s4)cccc3C(=O)N([C@H](C)CO)C[C@H]2C)cc1	-37	44	0
C[C@H](CO)N1C[C@H](C)[C@H](CN(C)Cc2ccc(C(=O)Nc3ccccc3N)cc2)Oc2c(NC(=O)C3CC3)cccc2C1=O	-9	37	.
C[C@@H]1CN([C@@H](C)CO)C(=O)CCCn2nncc2CO[C@H]1CN(C)S(=O)(=O)c1ccc(-c2ccccc2)cc1	-4	11	2
C[C@H](CO)N1C[C@H](C)[C@H](CN(C)C(=O)Nc2ccc(C(F)(F)F)cc2)OCCCC[C@H](C)Oc2ccc(NC(=O)Nc3cccc4ccccc34)cc2C1=O	.	.	1
C[C@H](CO)N1C[C@H](C)[C@H](CN(C)S(C)(=O)=O)Oc2ccc(NC(=O)CCCCCC(=O)Nc3ccccc3N)cc2CC1=O	-9	-66	0
C[C@H](CO)N1C[C@H](C)[C@@H](CN(C)Cc2ccc(-c3ccccc3)cc2)Oc2c(NC(=O)c3ccncc3)cccc2C1=O	-28	57*	.
COc1ccc(CN(C)C[C@@H]2OCCCC[C@@H](C)Oc3ccc(N(C)C)cc3C(=O)N([C@@H](C)CO)C[C@H]2C)cc1	.	.	1
Cc1noc(C)c1S(=O)(=O)Nc1ccc2c(c1)CC(=O)N([C@@H](C)CO)C[C@H](C)[C@H](CN(C)Cc1ccc(Oc3ccccc3)cc1)O2	-21	26	0
C[C@@H]1CN([C@@H](C)CO)C(=O)Cc2cc(NS(=O)(=O)c3ccccc3)ccc2O[C@@H]1CN(C)Cc1ccc(Cl)c(Cl)c1	-28	53	.
C[C@H]1CN([C@@H](C)CO)C(=O)Cc2cc(NC(=O)Nc3ccccc3)ccc2O[C@@H]1CN(C)Cc1ccc(Oc2ccccc2)cc1	-26	49	.
C[C@@H]1CN([C@@H](C)CO)C(=O)c2cc(NC(=O)C3CC3)ccc2O[C@H]1CN(C)S(C)(=O)=O	-3	-26	.
C[C@H](CO)N1C[C@H](C)[C@H](CN(C)Cc2ccc(Oc3ccccc3)cc2)Oc2ccc(NC(=O)Nc3ccc(C(F)(F)F)cc3)cc2C1=O	.	63*	.
C[C@H](CO)N1C[C@H](C)[C@H](CN(C)S(=O)(=O)c2cccs2)Oc2ncc(C#CCN(C)C)cc2C1=O	.	1	.
C[C@H](CO)N1C[C@H](C)[C@H](CN(C)C)Oc2ncc(-c3cccc(C(F)(F)F)c3)cc2C1=O	.	81*	1
SMILES	INS-1E ATP HTS	T cruzi HTS	A1 apoptosis 2
C[C@H](CO)N1C[C@H](C)[C@H](CN(C)Cc2ccc(Oc3ccccc3)cc2)Oc2c(NC(=O)Nc3ccc(F)cc3)cccc2C1=O	-9	-13	-1
C[C@H](CO)N1C[C@H](C)[C@@H](CN(C)C(=O)Nc2ccc(C(F)(F)F)cc2)Oc2c(NC(=O)Nc3cccc4ccccc34)cccc2C1=O	-34	52	1
Cc1ccc(S(=O)(=O)N(C)C[C@H]2Oc3ccc(NC(=O)Nc4ccc(C(F)(F)F)cc4)cc3C(=O)N([C@@H](C)CO)C[C@H]2C)cc1	-36	64*	0
C[C@H](CO)N1C[C@H](C)[C@@H](CN(C)CC2CC2)Oc2ccc(NC(=O)Nc3ccc(C(F)(F)F)cc3)cc2CC1=O	.	.	1
C[C@H]1CN([C@@H](C)CO)C(=O)Cc2cc(NC(=O)Nc3cccc4ccccc34)ccc2O[C@@H]1CN(C)Cc1ccc(C(F)(F)F)cc1	-52	69*	0
COc1ccc(NC(=O)Nc2cccc3c2O[C@@H](CN(C)Cc2ccc(C(=O)Nc4ccccc4N)cc2)[C@@H](C)CN([C@@H](C)CO)C3=O)cc1	-23	39	-1
Cc1ccc(S(=O)(=O)N(C)C[C@H]2Oc3ccc(NC(=O)Cc4cn(C)c5ccccc45)cc3C(=O)N([C@H](C)CO)C[C@@H]2C)cc1	-3	2	.
C[C@H](CO)N1C[C@H](C)[C@@H](CN(C)C(=O)Nc2ccc3c(c2)OCO3)Oc2c(NC(=O)Nc3cccc4ccccc34)cccc2C1=O	-4	-38	0
C[C@H](CO)N1C[C@H](C)[C@@H](CN(C)CC2CCCCC2)Oc2c(NC(=O)C3CCCCC3)cccc2C1=O	-9	43	.
C[C@H]1CN([C@@H](C)CO)C(=O)Cc2cc(NC(=O)Nc3cccc4ccccc34)ccc2O[C@@H]1CN(C)Cc1ccccc1	-16	58*	.
C[C@H]1CN([C@@H](C)CO)C(=O)Cc2cc(NC(=O)Nc3ccc(C(F)(F)F)cc3)ccc2O[C@@H]1CN(C)Cc1ccc(C(F)(F)F)cc1	-81	69*	0
CNC[C@@H]1OCCCC[C@@H](C)Oc2ccc(NC(=O)C3CCCCC3)cc2C(=O)N([C@@H](C)CO)C[C@H]1C	.	.	0
COc1ccc(NC(=O)Nc2ccc3c(c2)CC(=O)N([C@@H](C)CO)C[C@H](C)[C@@H](CN(C)Cc2ccc(C(F)(F)F)cc2)O3)cc1	-19	74*	.
C[C@H](CO)N1C[C@H](C)[C@H](CN(C)Cc2ccc3c(c2)OCO3)Oc2ccc(NC(=O)Nc3cccc4ccccc34)cc2C1=O	-19	61*	-1
COc1ccc(S(=O)(=O)Nc2cccc3c2O[C@H](CN(C)Cc2ccc(-c4ccccc4)cc2)[C@H](C)CN([C@@H](C)CO)C3=O)cc1	-38	27	-1

Source: PubChem
